S100A4 MyoIIA = S100A4-myosin IIA interaction inhibition; 360,000 compounds, 0.14% hits; S100A4/TAMRA-MyoIIA peptide fluorescence polarization; inhibition, % at 10.7 µM;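 active means mean inhibition of at least 70% across replicates, with every replicate also reaching that level; inconclusive means mean inhibition reaches 70% but some replicates fall short; inactive means mean inhibition below 70%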
Target sequence (P26447 whole entry, looked up): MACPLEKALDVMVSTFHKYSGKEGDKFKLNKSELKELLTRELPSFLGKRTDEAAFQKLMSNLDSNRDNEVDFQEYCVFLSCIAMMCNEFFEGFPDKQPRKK
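Material: S100A4 monomer protein | Medium: HEPES pH 7.2 with CaCl2, KCl, NaCl, DTT, Triton | Reagent: Labelled myosin peptide probe, 5 nM | Doses: One dose per compound | Times: 5 min incubation before reading | Benchmarks: Neutral control DMSO, positive control TFP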
F508del corr = CFTR F508del correction in bronchial cells; 350,000 compounds, 0.36% hits; activity (quench increase), % at 7.58 µM; CFBE cells, YFP halide quenching; stimulated with forskolin plus potentiator P3; % fluorescence drop versus neutral controls;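 active means mean added fluorescence quench of at least 8% versus neutral control, with both replicates also reaching 8%; inconclusive means only one of the mean or replicate conditions met; inactive means mean below 8% and not both replicates reaching 8%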;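 further: cells transiently co-express mutant CFTR-F508del with the halide-sensitive YFP; corrector assay measuring rescue of mutant channel to the surface after 24 h compound exposure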
FGF22 binding = FGF22 (human) thermal shift binding; activity (Tm shift, normalised), % at 9.99 µM; Q9HCT0; 340,000 compounds, 1.5% hits; recombinant FGF22 thermal shift, SYPRO orange fluorescence; percent of sucrose octasulfate shift, DMSO zero;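 active means mean Tm shift, scaled 0 neutral to 100 positive control, at about 1.3% or above, every replicate too, limit read from the data; inconclusive means no clear call, values can overlap the other calls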
Target sequence (Q9HCT0 whole entry, looked up): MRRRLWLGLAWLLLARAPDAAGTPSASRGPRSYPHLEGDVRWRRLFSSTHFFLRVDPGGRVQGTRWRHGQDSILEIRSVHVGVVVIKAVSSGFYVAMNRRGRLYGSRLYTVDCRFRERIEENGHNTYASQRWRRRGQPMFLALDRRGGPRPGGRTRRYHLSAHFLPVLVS
dFosB activator = activators of mouse delta FosB homodimer; P13346; purified delta FosB, TAMRA-CDK5 oligo fluorescence polarization; percent of positive-control signal above neutral wells; activation, % at 25 µM; 340,000 compounds, 0.99% hits; AID 493131;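 active means mean activation above about 17%, with every replicate also reaching it, limit read from the data, passing the limit was not always enough; inconclusive means only one of the two conditions met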
Active calls of the source: *; u = inconclusive; x = no result shown. Sampled rows, rich in hits. Any-hit rate of the full collection: about 2.2%.

SMILES	S100A4 MyoIIA	F508del corr	FGF22 binding	dFosB activator
CCCNC(=O)Nc1ccc2c(c1)OC[C@@H](C)N(Cc1ccncc1)C[C@@H](C)[C@@H](OC)CN(C)C2=O	1	-1	0	x
CN(Cc1ccccc1)C(=O)CCN1C(=O)c2cccc([N+](=O)[O-])c2C1=O	-5	-3	43*	x
O=C(CSc1nc2ccccc2o1)Nc1nc2ccccc2s1	x	x	x	5
COc1ccc(NC(=O)CSc2ccc(-c3ccccn3)nn2)cc1OC	-4	-2	43*	-6
CO[C@@H]1CN(C)C(=O)c2ccc(NS(=O)(=O)c3ccccc3F)cc2OC[C@H](C)NC[C@H]1C	-6	0	0	x
C[C@H](O)C#Cc1ccc2c(c1)O[C@H](CN(C)C(=O)CN(C)C)[C@@H](C)CN([C@@H](C)CO)S2(=O)=O	-10	-1	-1	x
C[C@@H]1CN([C@H](C)CO)C(=O)c2cc(C3=CCCC3)cnc2O[C@@H]1CN(C)Cc1ccc(F)cc1	105*	-1	0	x
O=C(C[C@H]1CC[C@H]2[C@@H](COC[C@@H](O)CN2S(=O)(=O)c2cccc(F)c2)O1)Nc1ccccc1	2	-4	0	x
COc1cc(OC)cc(C(=O)NC(=S)Nc2ccc3oc(=O)ccc3c2)c1	-5	9.6*	0	-11
O=C(Cc1ccc(F)cc1)Nc1cccc(-c2ccc3nncn3n2)c1	1	3	44*	-30
CCOCCCNC(=S)NC1CC2CCC(C1)N2Cc1ccccc1 (configuration not stated)	3	4	43	-11
Cc1ccc2nc(COc3ccc(Cl)cc3)cc(=O)n2c1	-4	3	43*	5
CC(=O)Nc1ccc(NC(=O)CSC2=NS(=O)(=O)c3cc(F)ccc3N2)cc1	-3	-3	1	11
O=c1[nH]c2ccc(Cl)cc2c(O)c1Cc1ccccc1	-3	0	44*	1
O=C(Nc1cc(S(=O)(=O)N2CCOCC2)ccc1O)c1ccc(NS(=O)(=O)c2ccc(Cl)s2)cc1	3	2	0	-1
COc1cc(OC)cc(C(=O)NCc2cc(C)nc3ccccc23)c1	2	1	44*	-17
COc1cc(Cl)c(CNC[C@H]2O[C@@H](n3cnc(C(N)=O)n3)[C@H](O)[C@@H]2O)c(Cl)c1O	-5	-3	43*	-1
O=C1CCCCC1C(O)(C(=O)c1ccccc1)c1ccccc1 (configuration not stated)	1	0	43*	x
C[C@@H]1CN([C@H](C)CO)S(=O)(=O)c2ccc(-c3cccc(F)c3)cc2O[C@@H]1CN(C)C(=O)C1CC1	11	1	0	x
COc1cccc(-n2c(SCC(=O)NC3CC3)nc3ccccc3c2=O)c1	0	-2	43*	x
CCOC(=O)c1ccc(S(=O)(=O)N2CCN(C(=O)c3ccccn3)CC2)cc1	1	5	0	0
Cc1cc(N/N=C/c2ccccc2)nc(NCc2ccccc2)n1	-5	x	-1	38*
O=C(CN1C(=O)/C(=C/c2ccccc2)SC1=S)NNC(=O)c1ccccc1O	7	2	0	u
COc1ccccc1-c1cn(CC[C@@H]2CC[C@H](NC(=O)c3ccccc3F)[C@@H](CO)O2)nn1	-19	-1	0	x
Cc1cccc(C)c1NC(=S)Nc1ccc(Cl)c(Cl)c1	4	3	43*	-4
SMILES	S100A4 MyoIIA	F508del corr	FGF22 binding	dFosB activator
COC(=O)CSc1nnc(CNC(=O)c2ccc(S(=O)(=O)N(C)C)cc2)n1C	-3	4	43*	-2
C[C@@H]1CCCCO[C@H](CN(C)C(=O)CCC(F)(F)F)[C@H](C)CN([C@H](C)CO)C(=O)c2cc(NC(=O)CCC(F)(F)F)ccc2O1	1	0	1	x
C[C@@H]1CN([C@H](C)CO)S(=O)(=O)c2ccc(C3=CCCCC3)cc2O[C@@H]1CN(C)Cc1ccccc1	79*	-5	0	x
CCCn1c(=O)[nH]c(=O)c2c1nc(-c1ccc(C#N)cc1)n2CCOC	0	0	0	-3
Cc1ccc(CC(=O)Nc2ccncc2)cc1	3	1	44*	3
COc1cccc(/C=N/NC(=O)C(=O)N/N=C/c2cccc(OC)c2O)c1O	-7	10*	0	11
CC(NC(=O)C(c1ccccc1)c1ccccc1)C(=O)N1CCCCC1 (configuration not stated)	-4	-5	43*	0
Cc1cnc(C(=O)NCc2ccc(Cl)cc2Cl)cn1	2	0	43*	-15
CCCC(=O)Nc1ccc2c(c1)C(=O)N(C)C[C@H](OC)[C@H](C)CN(Cc1ccccc1)[C@@H](C)CO2	98*	-2	0	x
C[C@H]1CCCCO[C@H](CN(C)C(=O)Nc2ccc3c(c2)OCO3)[C@@H](C)CN([C@@H](C)CO)C(=O)c2cc(NC(=O)Nc3cccc4ccccc34)ccc2O1	16	1	0	x
Cn1nc(SCc2ccccc2)c(=O)n(C(c2ccccc2)c2ccccc2)c1=O	-3	0	0	-12
Cc1noc(C)c1COc1ccc(C(=O)NNC(=O)c2ccccc2F)cc1	x	x	x	5
CCO/C=C1/C(=O)N(c2ccccc2OC)C(=O)c2ccccc21	-14	-2	0	-6
Cc1c(/C=N/Nc2nc3ccccc3[nH]2)c2ccccc2n1C	6	-9	0	78*
COc1cccc(S(=O)(=O)N(C)C[C@@H]2OCc3ccccc3-c3ccccc3C(=O)N([C@@H](C)CO)C[C@@H]2C)c1	5	-3	0	x
CNC[C@@H]1Oc2cc(-c3ccncc3)ccc2S(=O)(=O)N([C@H](C)CO)C[C@H]1C	1	0	0	x
C[C@H](CO)N1C[C@H](C)[C@@H](CN(C)C(=O)Nc2cccc3ccccc23)Oc2c(NC(=O)Nc3ccc(F)cc3)cccc2C1=O	-5	1	0	x
C[C@@H]1CN([C@@H](C)CO)C(=O)c2cc(NS(C)(=O)=O)ccc2O[C@H]1CN(C)S(=O)(=O)c1ccc(F)cc1	7	1	0	x
O=C(Cc1ccccc1)N[C@H]1CC[C@@H](CC(=O)N2CCOCC2)O[C@H]1CO	0	0	-1	x
O=C1c2cccc3c(O)ccc(c23)C(=O)N1Cc1ccco1	17	27*	0	-10
O=C1c2cccc3cc([N+](=O)[O-])cc(c23)C(=O)N1CCN1CCCC1	-3	7	0	58*
CC(=O)NC[C@H]1[C@@H](c2ccc(-c3cccc(F)c3)cc2)[C@@H](CO)N1C(C)=O	-2	3	0	x
CN(C)/C=N/S(=O)(=O)c1ccc(Cl)cc1	-2	-5	43*	0
CC(=O)Nc1ccc(/C=N/Nc2nc3ccccc3[nH]2)cc1	-5	1	0	11
Cc1ccc(-c2csc3ncnc(Oc4cccc5ccc(C)nc45)c23)cc1	-1	0	44*	-3
CSc1ncccc1C(=O)NCCc1ccccc1	-4	1	43*	-7
O=C(NC[C@@H]1[C@@H](c2ccccc2)[C@@H](CO)N1C(=O)Cc1cccnc1)C1CC1	0	-2	-1	x
Cc1ccc(N/N=C(\C#N)C(N)=S)cc1C	9	-1	44*	2
CO[C@H]1CN(C)C(=O)c2cc(NC(=O)c3ccc4c(c3)OCO4)ccc2OC[C@@H](C)NC[C@@H]1C	6	-4	x	x
COc1ccc(NC(=O)Nc2ccc(CC(=O)O)cc2)cc1	1	2	43*	1

Source: PubChem
